Tn6 DDE FP = inhibitors of Tn6 peptide binding to human fibrin DD(E); P02675; Fibrin DD(E) TRITC-Tn6 fluorescence polarization displacement; inhibition, % at 8.3 µM; actives 0.21% (n = 370,000);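 active means inhibition above a per-campaign cutoff: mean of compounds within control limits plus 3 SD, cut at about 15% in these data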;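 further: 0% = median of all compound wells on the plate and 100% = blocking peptide control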
Target sequence (P02675 whole entry, looked up): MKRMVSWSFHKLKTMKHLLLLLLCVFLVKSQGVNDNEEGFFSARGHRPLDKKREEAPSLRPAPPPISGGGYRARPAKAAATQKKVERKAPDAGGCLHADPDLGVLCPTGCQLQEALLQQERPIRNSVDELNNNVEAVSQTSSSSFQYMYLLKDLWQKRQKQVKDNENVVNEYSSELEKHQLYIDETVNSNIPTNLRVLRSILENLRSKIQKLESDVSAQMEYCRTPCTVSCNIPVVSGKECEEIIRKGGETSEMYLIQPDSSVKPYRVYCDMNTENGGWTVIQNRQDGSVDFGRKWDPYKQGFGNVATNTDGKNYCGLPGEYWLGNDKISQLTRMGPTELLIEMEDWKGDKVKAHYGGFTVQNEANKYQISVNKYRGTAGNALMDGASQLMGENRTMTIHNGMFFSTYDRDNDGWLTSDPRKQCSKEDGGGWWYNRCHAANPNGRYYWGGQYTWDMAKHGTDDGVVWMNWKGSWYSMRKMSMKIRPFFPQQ
CRFBP-R2 agonist = agonists of human CRF-binding protein/CRF-R2 receptor complex | activation, % at 13.2 µM | HEK293 CRF-R2/CRF-BP, calcium dye fluorescence (FLIPR); percent of saturating CRF peptide response | AID 588473 | actives 0.46% (n = 350,000);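 active means activation of at least 50%, plus an integration ratio under a set limit after plate pattern correction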;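 further: plate controls were neutral control wells without compound for no effect and CRF at EC100 for full effect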
proKLK7 act = proKLK7 (human) activation, primary screen. purified proKLK7, EDANS-DABCYL substrate fluorescence; 100% is mature enzyme control, 0% vehicle. activation, % at 7 µM. actives 0.9% (n = 370,000). AID 652039;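 active means activation above the mean of all tested compounds plus 3 SD, computed per campaign excluding outliers beyond control limits, cut at about 13% in these data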
CRFBP-R2 block = antagonists of CRF-binding protein/CRF-R2 receptor complex; actives 0.59% (n = 350,000); AID 588475; HEK293 CRF-R2/CRF-BP, CRF-induced calcium fluorescence; inhibition, % at 11.8 µM;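 active means inhibition of the ligand-induced calcium signal above about 50% at the single tested concentration, limit read from the data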
DDE Tn7 FP inh = DD(E)-Tn7 binding inhibition, primary FP screen | P02675 | FP displacement of FITC-Tn7 peptide from fibrin DD(E); 0% = median of compound wells per plate | inhibition, % at 8.3 µM | actives 0.13% (n = 370,000) | AID 720508;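 active means inhibition above the mean of compounds falling within the control limits plus 3 SD of them, cut at about 14% in these data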;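 further: 0% = plate median of compound wells and 100% = 10 µM Aha-Tn7 peptide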
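Assay system: Human clot-derived fibrin DD(E) complex | Buffer or medium: Tris/NaCl/CaCl2 buffer, pH 7.8 | Repeats: One replicate per compound | Benchmarks: Aha-Tn7 high control | Measure: % inhibition scaled between sample-field median and high-control FP | Schedule: 10 min plus 3 h, room temperature | Signal: Fluorescence polarization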
NRP1-CendR mod = modulators of CendR peptide binding to human neuropilin-1 | O14786 | FAM-RPARPAR peptide binding to NRP-1, fluorescence polarization | inhibition, % at 25 µM | actives 0.85% (n = 360,000);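 active means inhibition or corrected inhibition above about 18%, plus a signal ratio from 0.5 to 1.5, limit read from the data, passing the limit was not always enough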
proKLK7 act conf = confirmation of human kallikrein-7 zymogen activators; actives 68% (n = 3,200); shares compounds with proKLK7 act; AID 686949; activation, % at 7 µM; purified proKLK7, EDANS-DABCYL substrate fluorescence; scaled: vehicle 0, mature enzyme 100;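 active means activation, as change over the incubation, above the mean of all tested compounds plus 3 SD, cut at about 13% in these data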
EDANS-DABCYL int = counter-screen for kallikrein-7 activators: EDANS-DABCYL optical interference. shares compounds with proKLK7 act. actives 80% (n = 3,200). AID 686952. EDANS-DABCYL substrate fluorescence interference, no enzyme, 4 h; solvent 0%, active enzyme control 100%. activation, % at 7 µM;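 active means activation above the all-compound mean plus 3 SD, ignoring values outside control-based bounds, cut at about 4.8% in these data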;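 further: value is the 4 h activation minus the activation read at time zero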
EDANS interf = optically interferes with EDANS-DABCYL fluorescence, kallikrein-7 activator counter-screen; shares compounds with proKLK7 act; EDANS-DABCYL peptide fluorescence interference, no enzyme; EC50, µM; actives 20% (n = 250);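 active means compounds that raise the fluorescence signal in this interference counterscreen, with EC50 at or below 10 µM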;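 further: intact quenched peptide substrate alone read at 355 nm excitation and 520 nm emission; signal is fluorescence gain from T0 to T4 after four hours at room temperature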
Tn7 DDE conf = confirmation of inhibitors of Tn7 binding to human fibrin DD(E); shares compounds with DDE Tn7 FP inh; FP displacement of TRITC-Tn7 peptide from DD(E); 0% set at plate's compound-well median; inhibition, % at 8.3 µM; actives 5% (n = 460); AID 720628;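 active means inhibition above the campaign cutoff, the mean of compounds within control limits plus 3 SD, cut at about 14% in these data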;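 further: 100% = median FP of high control wells holding Aha-Tn7 inhibitor peptide; displacers lower polarization since freed probe rises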
Tn7 DDE ctr = counter-screen hit for Tn7 peptide-fibrin DD(E) binding disruption | shares compounds with DDE Tn7 FP inh | TRITC-Tn7 probe displacement, fluorescence polarization | inhibition, % at 8.3 µM | actives 3% (n = 460) | AID 720633;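 active means inhibition above the cutoff, the mean of compounds lying between the control bounds plus 3 SD of those compounds, cut at about 17% in these data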;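 further: 0% = median of compound sample wells and 100% = excess unlabeled Aha-Tn7 peptide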
Numbers without * were called inactive; i = inactive; x = no result shown; ! = not confirmed by another sample. Sampled rows, rich in hits. Any-hit rate of the full collection: about 2.9%.

SMILES	Tn6 DDE FP	CRFBP-R2 agonist	proKLK7 act	CRFBP-R2 block	DDE Tn7 FP inh	NRP1-CendR mod	proKLK7 act conf	EDANS-DABCYL int	others
COc1cc2c(cc1OC)CN(Cc1nc3ccsc3c(=O)[nH]1)CC2	-4.0	1.5	30.8*	-2.8	-9.6	-12.7	8.5	12.8*
CCc1c(C)c2ccc(O)c(CN(C)C)c2oc1=O	-4.6	0.7	56.1*	-3.8	-0.1	3.6	65.5*	65.2*
COc1ccc(C2Nc3ccccc3C(=O)N2c2ccc(C)cc2)cc1Cn1nnc2ccccc21 (stereo not drawn)	2.8	0.7	-0.2	2.3	-3.5	-6.6	x	x
CC(=O)N1CCN(C(=O)CCc2nc3ccccc3c(=O)[nH]2)CC1	2.0	7.6	0.0	-42.9	-3.1	13.7	x	x
Cn1c(=O)c2[nH]c(-c3ccccc3)c(O)c2n(C)c1=O	0.8	69.7*	17.3*	-43.0	17.1*	36.4*	40.8*	39.6*	Tn7 DDE conf=4.9;Tn7 DDE ctr=-0.9
CCOC(=O)C1=Nc2cccc3c(O)ccc1c23	7.6	x	53.4*	x	45.9*	x	79.0*	84.5*	Tn7 DDE conf=21.1*;Tn7 DDE ctr=11.2
CCOC(=O)Nc1ccc2c(COC(=O)CNS(=O)(=O)c3cccc(Br)c3)cc(=O)oc2c1	-6.5	2.0	14.9*	-0.1	-1.5	-1.4	29.5*	34.5*
Cc1[nH]nc2c1C(c1ccc(Br)cc1)N(Cc1ccccc1)C2=O (stereo not drawn)	11.2	x	0.1	x	-4.0	x	x	x
COc1ccc2c(C(=O)NCCCCO)c(-c3ccc(S(C)(=O)=O)cc3)sc2c1	3.4	-0.1	48.6*	1.3	5.4	8.9	65.2*	82.2*
CS(=O)(=O)Nc1ccc(-c2cnc3cccnn23)cc1	-4.6	x	76.2*	x	7.3	3.5	13.5*	11.2*	EDANS interf=i
Nc1cccc2c1C(=O)N(C(=O)c1ccco1)C2=O	-3.3	0.2	31.6*	4.1	0.8	14.2	153.9*	177.7*
c1nc(NCC2CCCCO2)c2cc(-c3ccc4c(c3)OCO4)ccc2n1 (stereo not drawn)	-13.7	x	x	x	-1.4	x	x	x
COc1ccccc1N1CCN(N=Cc2ccccc2Br)CC1	-11.1	x	0.3	x	2.7	x	x	x
CS(=O)(=O)Nc1ccccc1-c1cccc2nccn12	2.5	x	2.4	x	5.2	-8.3	x	x
O=C(Nc1ccc(C2=CN(Cc3ccccc3)CCC2=O)cc1)OCc1ccccc1	1.2	-0.5	19.9*	3.4	5.1	3.9	-0.3	0.8
O=c1oc2cc(O)ccc2cc1-c1nc2ccccc2o1	-2.6	x	108.3*	x	38.2*	141.1	61.3*	73.0*	Tn7 DDE conf=14.4*;Tn7 DDE ctr=-5.4
O=C(Nc1ncc([N+](=O)[O-])s1)c1ccc2c(c1)OCO2	-3.4	36.1	-0.8	-0.8	-1.7	-2.8	x	x
Brc1cc2ccccc2[n+](Cc2ccccc2)c1	4.3	-1.2	0.2	3.0	6.0	-3.3	x	x
COC(=O)c1ccccc1NS(=O)(=O)c1ccc2c3c(cccc13)C(=O)N2	-7.3	-1.2	1.5	-9.8	4.3	4.1	x	x

Screens deposited in PubChem by several laboratories.
